Measurements published in publication PMC3060995 (Peptides, 2011).

Columns and labels:
[1] = test system: food intake in freely-feeding rats; assay: 3-h IV infusion at dark onset, food intake in non-food-deprived rats; type: in vivo, rat (male Sprague-Dawley)
How it was run: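 Male Sprague-Dawley rats (350–500 g), housed individually on a 12:12-h light-dark cycle, had ad libitum ground chow. They were jugular-catheterised and tethered to infusion swivels. Each received a single 3-h jugular infusion per day of test compound or vehicle (0.15 M NaCl, 0.1% BSA). Food intake was recorded continuously from bowl weight. Rats with non-patent catheters (Brevital test) were excluded. Analysis used repeated-measures ANOVA with paired t-tests.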

[2] = test system: food intake in freely-feeding rats; conditions: cited from earlier work
[3] = 15 pmol/kg/min, 3-h IV infusion at dark onset, vs vehicle, 11–15 rats

peptide YY(1–36)-amide [PYY(1–36)-NH2]
effect on food intake [1, 3]: significantly smaller effect
effect on food intake ([1]; 50 pmol/kg/min, 3-h IV infusion at dark onset, vs vehicle, 11–16 rats): similarly reduced food in a dose-dependent manner
effect on food intake ([1]; 150 pmol/kg/min, 3-h IV infusion at dark onset, vs vehicle, 11–16 rats): similarly reduced food in a dose-dependent manner

peptide YY(3–36)-amide [PYY(3–36)-NH2]
approximate mean effective dose for inhibition of food intake ([2]; 3-h IV infusion at dark onset, rats, previously determined): ~15 pmol/kg/min
potency in reducing food intake relative to PYY(1–36)-NH2 ([2]; 3-h IV infusion during the early dark period, freely-feeding rats): an order of magnitude more potent
effect on food intake [1, 3]: significantly reduced food intake
reduction of 3-h food intake ([1]; 15 pmol/kg/min, 3-h jugular vein infusion beginning 15 min before dark onset, vs vehicle, 11–16 rats, group means): 29%
inhibition of 3-h food intake ([1]; 50 pmol/kg/min, 3-h jugular vein infusion beginning 15 min before dark onset, vs vehicle, 11–16 rats, group means): 42%
relative anorexigenic potency (comparison between PYY forms) ([1]; 3-h IV infusion at dark onset, rats): more potent than Ser^13(PO3)-PYY(3–36)-NH2
